# Measured values taken from ChEMBL document CHEMBL1148529, “Isatin compounds as noncovalent SARS coronavirus 3C-like protease inhibitors” (J Med Chem, 2006).
# How the values were obtained:
# Replicase polyprotein 1a = Replicase polyprotein 1a (Severe acute respiratory syndrome-related coronavirus, UniProt P0C6U8); assay: Inhibition of SARS CoV 3C-like protease
# [1] = target: Replicase polyprotein 1a (Severe acute respiratory syndrome-related coronavirus) (UniProt P0C6U8); assay: Inhibition of SARS CoV 3C-like protease at 100 uM
# Trypsin = Trypsin (Homo sapiens, UniProt P07477+P07478+P35030); assay: Inhibition of trypsin; format: protein assay
# In short: (§1)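 HPLC-based activity assay with substrate S0120 at 400 µM. Enzyme levels: papain 4.5 µM, chymotrypsin 0.45 µM, trypsin 0.23 µM. IC50 determined from HPLC measurements.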
# Chymotrypsinogen B = Chymotrypsinogen B (Homo sapiens, UniProt P17538); assay: Inhibition of chymotrypsin; in short: as §1
# Chain of Chymotrypsinogen B (P17538 34-164 limits assumed, other chains not shown): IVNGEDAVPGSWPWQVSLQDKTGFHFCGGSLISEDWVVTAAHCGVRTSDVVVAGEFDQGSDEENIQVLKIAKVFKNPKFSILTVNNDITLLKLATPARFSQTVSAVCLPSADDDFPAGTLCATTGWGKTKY
# Chain of Chymotrypsinogen B (P17538 167-263 limits assumed, other chains not shown): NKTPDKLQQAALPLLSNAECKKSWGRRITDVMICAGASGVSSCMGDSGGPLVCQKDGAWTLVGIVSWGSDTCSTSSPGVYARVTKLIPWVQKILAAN
# [2] = target: T1, Human rhinovirus A protease (Human rhinovirus sp., UniProt Q4U254); assay: Inhibition of human rhinovirus 14 3C protease; design: species or system rhinovirus B14
# T1 sequence (Q4U254 whole entry): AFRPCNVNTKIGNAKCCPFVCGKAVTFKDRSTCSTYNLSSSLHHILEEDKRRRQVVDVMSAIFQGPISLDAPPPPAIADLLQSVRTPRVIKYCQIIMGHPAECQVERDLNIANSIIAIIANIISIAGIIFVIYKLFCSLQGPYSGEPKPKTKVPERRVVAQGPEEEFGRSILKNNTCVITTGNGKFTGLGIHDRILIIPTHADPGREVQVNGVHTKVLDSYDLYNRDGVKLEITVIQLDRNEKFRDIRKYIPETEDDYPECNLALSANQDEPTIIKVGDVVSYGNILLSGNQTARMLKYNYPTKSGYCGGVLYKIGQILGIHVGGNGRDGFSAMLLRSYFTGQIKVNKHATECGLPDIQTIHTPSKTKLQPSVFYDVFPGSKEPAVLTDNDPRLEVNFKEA
# Papain = target: T2, Papain (Carica papaya, UniProt P00784); assay: Inhibition of papain; in short: as §1
# T2 sequence (P00784 whole entry): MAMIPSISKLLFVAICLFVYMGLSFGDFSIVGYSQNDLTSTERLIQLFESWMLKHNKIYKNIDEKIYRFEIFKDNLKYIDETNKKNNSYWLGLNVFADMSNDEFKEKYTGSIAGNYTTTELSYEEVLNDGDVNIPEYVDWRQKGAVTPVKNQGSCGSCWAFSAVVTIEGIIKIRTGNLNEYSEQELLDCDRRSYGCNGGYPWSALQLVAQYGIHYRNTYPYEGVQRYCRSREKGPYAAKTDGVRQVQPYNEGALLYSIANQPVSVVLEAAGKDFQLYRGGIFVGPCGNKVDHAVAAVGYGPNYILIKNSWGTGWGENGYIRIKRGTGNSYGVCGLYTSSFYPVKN
Structure (SMILES),inhibition [1] [%],other results
O=C1C(=O)N(Cc2ccccc2)c2ccc(I)cc21,–,IC50 (Replicase polyprotein 1a): 50 µM; Ki (Replicase polyprotein 1a): 50 µM
CN1C(=O)C(=O)c2cc(C(=O)O)ccc21,< 25,–
O=C1Nc2ccc(I)cc2C1=O,< 25,–
O=C(O)c1ccc2c(c1)C(=O)C(=O)N2Cc1ccccc1,< 25,–
CN1C(=O)C(=O)c2cc(I)ccc21,< 25,–
CCCN1C(=O)C(=O)c2cc(C(=O)O)ccc21,< 25,–
O=C(O)c1ccc2c(c1)C(=O)C(=O)N2Cc1ccc2ccccc2c1,46,–
COC(=O)c1ccc2c(c1)C(=O)C(=O)N2Cc1ccc2ccccc2c1,< 25,–
CCCN1C(=O)C(=O)c2cc(I)ccc21,25,–
NC(=O)c1ccc2c(c1)C(=O)C(=O)N2Cc1ccc2ccccc2c1,–,IC50 (Trypsin): 352 µM; IC50 (Chymotrypsinogen B): 34 µM; IC50 [2]: 0.004 µM; IC50 (Papain): 11 µM
CCCCN1C(=O)C(=O)c2cc(C(=O)OC)ccc21,< 25,–
NC(=O)c1ccc2c(c1)C(=O)C(=O)N2,< 25,–
CN1C(=O)C(=O)c2cc(C(N)=O)ccc21,–,IC50 (Replicase polyprotein 1a): 71 µM; Ki (Replicase polyprotein 1a): 71 µM
O=C1Nc2ccc(C(=O)O)cc2C1=O,< 25,–
NC(=O)c1ccc2c(c1)C(=O)C(=O)N2Cc1ccccc1,–,IC50 (Replicase polyprotein 1a): 12.5 µM
COC(=O)c1ccc2c(c1)C(=O)C(=O)N2Cc1ccccc1,< 25,–
CCCN1C(=O)C(=O)c2cc(C(=O)OC)ccc21,< 25,–
CCCCN1C(=O)C(=O)c2cc(C(=O)O)ccc21,< 25,–
COC(=O)c1ccc2c(c1)C(=O)C(=O)N2C,< 25,–
